Source: PubChem BioAssay
MrgX1 PAM: positive allosteric modulators of MrgX1, primary screen, HEK293 cells, Fluo-4 calcium flux. FDSS; hits give high values. Mas-related G-protein coupled receptor member X1 (Homo sapiens), Q96LB2. AID 588675, 2011. B-score at 10 µM. 310,000 compounds, 0.63% hits;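 active means plate-corrected calcium response at least 3 library SD above typical, normal starting fluorescence, not activating the receptor alone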;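 further: compound read alongside a low EC10 to EC30 dose of BAM8-22 agonist; peak minus trough fluorescence over baseline measured at the second addition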
Target sequence (Q96LB2 whole entry, looked up): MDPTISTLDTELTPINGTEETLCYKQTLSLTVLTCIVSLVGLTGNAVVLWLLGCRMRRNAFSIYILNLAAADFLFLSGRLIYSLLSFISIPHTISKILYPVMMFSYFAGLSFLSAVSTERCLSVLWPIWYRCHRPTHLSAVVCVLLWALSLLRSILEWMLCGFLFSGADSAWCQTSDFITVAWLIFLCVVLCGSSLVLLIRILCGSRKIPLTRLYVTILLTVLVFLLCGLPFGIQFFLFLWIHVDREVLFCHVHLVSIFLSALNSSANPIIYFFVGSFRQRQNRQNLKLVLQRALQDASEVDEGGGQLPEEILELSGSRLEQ
MrgX1 agonist: agonists of human MrgX1 receptor, primary screen, HEK293 cells, Fluo-4 calcium flux; Mas-related G-protein coupled receptor member X1 (Homo sapiens), Q96LB2; Fluo-4 calcium fluorescence, agonist mode; hits give high values; B-score at 10 µM; 310,000 compounds, 0.44% hits; AID 588627, 2011;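 active means calcium response B-score plate-corrected fluorescence ratio at least 3 library SD, with starting fluorescence B-score inside 5 SD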
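Test system: HEK293 cells stably expressing human MrgX1 receptor; Input: fifteen thousand cells per well; Dosing: compound delivered in addition one of three; Schedule: overnight seeding, then 1 h dark dye loading; Technique: Fluo-4 NW calcium fluorescence; Measure: B-scored fluorescence response ratio; Controls: positive and negative controls per plate.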
RGS4 inh: RGS4 inhibitors, primary screen, cell-based, HEK293 M3R inducible RGS4, calcium flux. 310,000 compounds, 0.45% hits. Regulator of G-protein signaling 4 (Homo sapiens), P49798. AID 463165, 2010. B-score at 10 µM. Fluo-4 calcium flux; hits give high values; triggered by carbachol at its EC20;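 active means B-score, a plate-corrected calcium signal, over three deviations above library mean, with baseline fluorescence within five deviations of library mean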;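 further: RGS4 expression induced by doxycycline in cells with stable M3 receptor; B-score is computed from the integrated fluorescence ratio over baseline after carbachol; higher B-score means a larger calcium signal and so more RGS4 inhibition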
Target sequence (P49798 whole entry, looked up): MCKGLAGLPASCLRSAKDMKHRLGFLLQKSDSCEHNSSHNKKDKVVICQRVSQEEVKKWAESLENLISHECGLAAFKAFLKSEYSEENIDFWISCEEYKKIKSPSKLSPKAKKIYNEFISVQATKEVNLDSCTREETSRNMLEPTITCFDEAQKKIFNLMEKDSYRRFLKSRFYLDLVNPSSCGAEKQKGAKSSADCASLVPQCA
MrgX1 antag: antagonists of human MrgX1 receptor, primary screen, HEK293 cells, Fluo-4 calcium flux. Mas-related G-protein coupled receptor member X1 (Homo sapiens), Q96LB2. BAM8-22 antagonism; hits give low values. B-score at 10 µM. 310,000 compounds, 1.3% hits. AID 588676, 2011;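 active means calcium-response B-score plate-corrected more than 3 library SD below zero, starting fluorescence within 5 deviations, no agonist response on first addition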;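 further: peak minus trough fluorescence over baseline after final BAM8-22 challenge near maximal dose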
RGS4 act: RGS4 potentiators or activators, primary screen, cell-based, HEK293 M3R inducible RGS4, calcium flux. carbachol calcium flux Fluo4; hits give low values. B-score at 10 µM. 310,000 compounds, 0.92% hits. AID 463111, 2010;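 active means B-score of the integrated calcium signal more than 4 SD below the library mean, with starting fluorescence not abnormally high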;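 further: negative B-score means reduced calcium response which marks RGS4 activation or potentiation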
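Also added: carbachol at ECmax as muscarinic agonist stimulus; Assay system: HEK293 cells with stable M3R and inducible RGS4; Timing: overnight RGS4 induction, 30 min dye load 37 °C, 20 min compound RT; Measured by: Fluo4-AM (2 µM) calcium-flux fluorescence, kinetic read.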
RGS4 block valid: enhanced carbachol calcium response, M3R/RGS4 cells, RGS4 inhibitor project, cell-based, validation screen, HEK293 M3R/RGS4, calcium flux | shares compounds with RGS4 inh | carbachol calcium Fluo-4 fluorescence; carbachol added at its EC20; 0 = buffer wells, 100 = carbachol control | calcium response, % at 10 µM | 1,700 compounds, 65% hits | AID 492999, 2010;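 active means duplicate-averaged calcium response above the buffer-only control mean plus 5 SD of those controls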;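 further: integrated fluorescence ratio F max minus min over baseline F0; higher response in RGS4-induced cells means RGS4 inhibition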
M3R Ca ctr: carbachol calcium response in non-induced M3R cells, confirmation, counter-screen for RGS4 inhibitor project, cell-based, HEK293 M3R. activity (percent), % at 10 µM. shares compounds with RGS4 inh. carbachol calcium Fluo-4; submaximal (EC20) carbachol stimulus; buffer wells 0%, carbachol control wells 100%. 1,900 compounds, 20% hits; call rule not given here;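 further: RGS4 induction absent so cells express M3R without RGS4; higher means more calcium signal and flags a non-specific hit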
RGS4 inh ctr2: signal in non-induced cells without carbachol, RGS4 inhibitor counter-screen; shares compounds with RGS4 inh; HEK293 M3R/RGS4 non-induced, Fluo-4 calcium, no carbachol; normalised: buffer wells 0%, carbachol wells 100%; calcium response (agonist-mode artifact), % at 10 µM; 1,900 compounds, 22% hits;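 active means duplicate-averaged calcium rise in uninduced cells above buffer wells' mean plus 5 SD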
* = called active by the depositor; i = inactive; x = no result shown. Sampled rows, rich in hits. Any-hit rate of the full collection: about 3.5%.

SMILES	MrgX1 PAM	MrgX1 agonist	RGS4 inh	MrgX1 antag	RGS4 act	RGS4 block valid	M3R Ca ctr	RGS4 inh ctr2
Cc1ccc(S(=O)(=O)N2CCCOC2CNC(=O)C(=O)NC2CCCCC2)cc1 (stereo not given)	i	i	i	i	i	i	i	i
O=C(NCCc1c[nH]c2ccccc12)c1ccc(F)cc1F	i	i	i	i	i	x	x	x
CC(NCC(O)COC1CCC(C(C)(C)C)CC1)c1ccccc1 (stereo not given)	i	i	10*	i	i	5.0%*	i	i
CCc1noc(C)c1C(=O)N1CC(C)OC(C)C1 (stereo not given)	i	i	i	i	i	x	x	x
N#C/C(=C/c1ccc([N+](=O)[O-])cc1)C(N)=O	i	i	6.4*	i	i	36%*	36%*	15%*
Cc1ccc(/C=C(\NC(=O)c2ccc(C)cc2)c2nc(=S)[nH][nH]2)cc1	i	i	11*	i	i	35%*	44%*	i
COC(=O)c1cc(NC(=O)Cc2cc(OC)c(OC)c(OC)c2)cc(C(=O)OC)c1	i	i	i	i	i	x	x	x
Cc1ccc(-c2csc(Nc3ccccn3)n2)cc1	i	i	9.1*	i	i	i	i	i
Cc1ccc(OCC(=O)NNC(=O)c2ccco2)c(C)c1	i	i	30*	i	i	i	i	i
CCn1cc([N+](=O)[O-])c(C(=O)N2N=C(c3ccc(Cl)c(Cl)c3)CC2c2ccccc2O)n1 (stereo not given)	i	i	6.4*	i	i	22%*	i	i
N#Cc1ccsc1NC(=O)CN1C(=O)NC2(CCCCC2)C1=O	i	i	i	i	i	x	x	x
Cn1c(-c2nonc2N)nc2ccccc21	i	i	i	i	i	x	x	x
O=C(Nc1cccc(F)c1)C1CCCN(S(=O)(=O)c2ccc(-n3cnnn3)cc2)C1 (stereo not given)	i	i	i	i	i	x	x	x
C=C(C)C1(O)OC(=O)C=C1OC (stereo not given)	i	i	7.8*	i	i	9.0%*	i	i
COc1cccc(OC)c1NC(=O)c1nc2c(nnn2Cc2ccccc2Cl)c(=O)[nH]1	i	i	5.5*	i	i	14%*	i	i
Cc1nnc(N2C(=O)C(O)=C(C(=O)c3ccco3)C2c2ccc(C(C)C)cc2)s1 (stereo not given)	i	i	i	i	i	x	x	x
COC(=O)CN1C(=O)CC(C)(C)Sc2ccccc21	i	i	i	i	i	x	x	x
CCCC1S/C(=N/N=C/c2cccs2)NC1=O (stereo not given)	i	i	i	i	i	x	i	i
CCOC(=O)[C@@H]1[C@H]2COc3ccccc3[C@H]2N2C(=O)N(c3cccc(Cl)c3)C(=O)[C@@]12C	i	i	6.5*	i	i	36%*	32%*	i
O=C(O)c1cc2c([nH]c1=O)CCCC2	i	i	i	i	i	x	x	x
CCc1ccc(C(C)(O)C(CN2CCOCC2)c2ccccc2)cc1 (stereo not given)	i	i	i	i	i	x	x	x
Cc1[nH]c2ccc(Br)cc2c(=O)c1CN1CCCCCC1	i	i	i	i	i	x	x	x
CCS(=O)(=O)CCSc1nc2ccccc2s1	i	i	i	i	i	x	x	x
COc1ccc(NC(=O)CC2SC(=NCc3ccccc3OC)NC2=O)cc1 (stereo not given)	i	i	i	i	i	x	i	i
CC(C)(C)OC1NS(=O)(=O)OCC1NCOC(Cl)(Cl)Cl (stereo not given)	i	i	19*	i	i	26%*	40%*	22%*
SMILES	MrgX1 PAM	MrgX1 agonist	RGS4 inh	MrgX1 antag	RGS4 act	RGS4 block valid	M3R Ca ctr	RGS4 inh ctr2
COc1ccc(-c2oc3cccnc3c2/C=C/c2ccc(OC)c(OC)c2)cc1	i	i	i	i	i	x	x	x
CS(=O)(=O)Nc1cccc(-c2cn3c(n2)SCC3)c1	i	i	i	i	i	x	x	x
O=C1c2cccc3cc([N+](=O)[O-])cc(c23)C(=O)N1c1ccccc1O	i	i	5.1*	i	i	14%*	i	i
CCOc1cccc(-c2c(C(=O)N/N=C/c3ccco3)nnn2-c2nonc2N)c1	i	i	i	i	i	i	i	i
Cc1c(CC(=O)O)c(=O)oc2c(C)c(OCc3ccccc3)ccc12	i	i	i	i	i	x	x	x
CCCCNc1c(C(=O)OCC)c(C)nc2c1cnn2CC	i	i	10*	i	i	7.5%*	28%*	i
c1ccc(Nc2nc(N3CCCCC3)nc(N3CCNCC3)n2)cc1	i	i	i	i	i	i	i	16%*
NNc1nc(Nc2ccccc2)nc(N2CCCCC2)n1	i	i	i	i	i	i	i	i
CC1CC(C)CN(CCCNS(=O)(=O)c2cc(Br)cc3c2N(C(=O)C2CC2)CC3)C1 (stereo not given)	i	i	i	i	i	x	x	x
O=[N+]([O-])c1cccnc1S(=O)(=O)c1ccccc1	i	i	i	i	i	x	x	x
Cc1cccc(Nc2nc(N3CCCCC3)nc(N3CCCCC3)n2)c1	i	i	9.7*	i	i	48%*	55%*	i
COc1ccc(-c2cnc(SCC(=O)Nc3ccc4c(c3)OCO4)n2Cc2ccco2)cc1	x	x	i	x	i	x	x	x
O=C(NC1(C(F)(F)F)C(=O)Nc2c1c(=O)[nH]c(=O)n2Cc1ccccc1)c1ccc(Cl)cc1 (stereo not given)	i	i	i	i	i	x	x	x
CCOc1ccc(C2C(C(=O)/C=C/c3ccco3)=C(O)C(=O)N2CCN2CCOCC2)cc1OC (stereo not given)	i	i	i	i	i	x	x	x
